# Bioassay records from PubChem BioAssay.
# NF-kB neuron act: compounds increasing NF-kB expression in human neuronal cells | NF-kB reporter expression; active compounds read high | fold change at 12.5 µM | 190,000 compounds, 1.6% hits | AID 1239; in the data active = fold change above about 3.3
# STAT1 activator: STAT1 signaling activation; NIH 3T3 STAT1-luciferase reporter, IFN-gamma, luminescence; 100% = IFN-gamma alone, no compound; activation (% of control), % at 5.5 µM; 200,000 compounds, 2.6% hits; AID 932;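 active = activation above the screen-wide mean activation plus 3 SD, cut at about 130% in these data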
# APP 5'UTR act: activates APP 5'UTR luciferase reporter. 190,000 compounds, 1% hits. AID 1276. SH-SY5Y APP 5'UTR luciferase reporter, luminescence; zero percent = DMSO vehicle wells. activation, % at 2 µM;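 active = activation above a set limit, based on mean plus 3 SD of controls, cut at about 140% in these data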
# STAT1 inh: inhibitors of IFN-gamma induced STAT1 signaling | NIH 3T3 STAT1-luciferase reporter, luminescence | inhibition, % at 5.5 µM | 200,000 compounds, 0.35% hits;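 active = inhibition above a set limit, the mean inhibition across all tested compounds plus 3 SD, cut at about 34% in these data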
# STAT3 inh: reduces IL-6 driven STAT3 reporter signal. U3A cells, IL-6 STAT3-luciferase reporter, luminescence; host cell line lacks STAT1. AID 862. inhibition, % at 5.5 µM. 190,000 compounds, 0.89% hits;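 active = inhibition above the mean inhibition across all screened compounds plus 3 SD, cut at about 44% in these data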
# STAT3 act: STAT3 signaling activation; U3A cells, IL-6 STAT3-luciferase reporter, luminescence; 100% = signal with IL-6 EC80 alone; 190,000 compounds, 0.91% hits; activation (% of control), % at 5.6 µM;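 active = activation above the screen-wide mean of compound activation plus 3 SD, cut at about 130% in these data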
#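 Material: STAT3-luciferase reporter U3A cells. Controls: IL-6-treated wells, 100% activation. Read-out: % activation versus median of IL-6-stimulated wells. Probe or stimulus: IL-6 stimulus at 33 ng/mL final. Timing: compound 1 h, then IL-6 6 h at 37 °C. Signal: reporter luminescence signal.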
# A number is an active result; 0 = inactive; - = no result given. Compounds with a hit are over-represented: about 4.9% of the library has one in this group of screens.
SMILES,NF-kB neuron act,STAT1 activator,APP 5'UTR act,STAT1 inh,STAT3 inh,STAT3 act
COC(=O)CNC(=O)COC(=O)c1ccc(Cl)nc1,0,0,0,0,0,0
CCOC(=O)c1ccccc1NC(=O)C1CC(=O)N(c2ccccc2)C1 (configuration not stated),0,0,0,0,0,0
O=C(O)C(=O)/C(=C\c1ccc([N+](=O)[O-])cc1)c1ccc2ccccc2n1,0,150,0,0,0,0
O=C(COC(=O)c1ccc2ncsc2c1)Nc1ncc(Cl)cc1Cl,0,0,0,0,0,0
Clc1ccc2nc(-c3ccc4c(c3)OCO4)cn2c1,5,0,158,65,83,0
O=C(CCC1CCCN(C(=O)C2(c3ccccc3)CC2)C1)N1CCN(c2ccccn2)CC1 (configuration not stated),0,0,0,0,0,0
Cc1ccc2nsnc2c1NC(=O)c1ccc(-c2cc(Cl)ccc2Cl)o1,0,129,0,0,0,0
c1ccc2nc(-c3nc4ccccc4[nH]3)ccc2c1,4.2,0,192,39,83,0
Fc1ccccc1-c1ccc(/C=N/Nc2nc3ccccc3[nH]2)o1,0,0,0,0,0,0
c1ccc(-c2nc3ccccc3o2)nc1,0,0,0,0,0,0
Cc1cc(SCC(=O)Nc2cccc(S(=O)(=O)NC3=NCCCCC3)c2)c(C)cc1Br,3.4,0,0,0,0,0
Clc1ccc2nc(N3CCN(c4ccccc4)CC3)sc2c1,3.5,137,0,0,0,0
COc1ccc(CN(CC2CCC(C(=O)O)CC2)C(=S)Nc2cc(Cl)ccc2OC)cc1 (configuration not stated),0,0,0,0,0,0
Cc1nc(NC(=O)c2cc3c(s2)CCCCC3)sc1C(=O)N(C)C,0,132,0,0,0,0
O=C(CCSc1ccc(Cl)cc1)N1CCCCCC1,0,132,0,0,0,0
Nc1ccccc1C(=O)N/N=C1\C2CN3CCN(C2)CC1(c1ccccc1)C3,0,130,0,0,0,0
Cn1ncc(N=Cc2c(O)ccc3ccccc23)c1C(=O)Nc1cccc(Cl)c1,0,0,0,0,0,0
CCC(C)/C(C)=N/NC(=O)c1ccc(COc2ccc(Cl)c(C)c2)cc1 (configuration not stated),0,130,0,0,0,0
COc1nc(C)ccc1-c1noc(-c2ccccn2)n1,4.2,0,0,0,0,0
NC1=NC2(CCCCC2)N=C(Nc2ccc(Br)cc2)N1,0,0,0,0,0,0
O=C(Nc1ccc2c(c1)OCO2)C1CCCN(c2nc3ccccc3s2)C1 (configuration not stated),0,128.6,0,0,0,0
COC(=O)c1ccccc1Oc1ccc(NC(=O)CCCl)cc1,0,0,0,0,0,0
Cc1cccc(NC(=S)NNC(=O)c2csc3c2CCCC3)c1,0,0,0,0,0,0
COc1ccc(-c2c(=O)n(OCc3ccccc3[N+](=O)[O-])c3ccccc3[n+]2[O-])c(OC)c1,0,0,0,0,0,0
O=C(Nc1ccccc1Br)c1ccc(OC(=S)N2CCOCC2)cc1,0,135,0,0,0,0
SMILES,NF-kB neuron act,STAT1 activator,APP 5'UTR act,STAT1 inh,STAT3 inh,STAT3 act
COc1cccc(N=C2CC(C)(C)CC(=O)/C2=C(/O)c2ccccc2)c1,0,0,0,0,0,0
Cc1ccsc1/C=N/Nc1ncc(Cl)cc1Cl,0,139.5,-,0,0,0
COC(=O)c1c(C(=O)OC)c(C)n(Cc2ccco2)c1C,0,0,0,0,0,0
CC(=O)C1=C(c2ccccc2)N(C(C)=O)n2c(C)nnc2S1,0,0,0,0,0,0
C/C(=N/NC(=O)c1ccoc1C)C12CC3CC(CC(C3)C1)C2,0,0,158.3,0,0,0
Cc1ccc(-c2nn(-c3ccccc3)cc2CO)o1,3.8,148,0,0,0,0
COc1ccc(CC(=O)NCc2n[nH]c(=S)n2-c2cccc(Cl)c2)cc1,0,0,0,0,0,0
CSc1nc(Cl)cc(Nc2ccc(O)cc2)n1,0,0,0,0,0,0
COCCCNS(=O)(=O)c1ccc2c(c1)CCN2C(C)=O,0,0,0,0,0,0
COc1ccc2nc(SCc3cccc(C)c3)nc(C)c2c1,3.5,130,0,0,0,0
C(#Cc1ccccc1)Cn1nnc2ccccc21,0,134,0,0,0,0
CCN(CC)CCCN(Cc1cc2cc3c(cc2[nH]c1=O)OCO3)C(=S)Nc1ccc(OC)cc1,0,0,0,0,0,0
Cc1ccc(S(=O)(=O)N2CCCCC2)cc1NC(=O)COC(=O)C1=COCCO1,0,0,0,0,0,0
O=C(Nc1ccc(N2CCCCC2)cc1)c1cccnc1Cl,0,0,0,0,0,0
CCOC(=O)c1c(NC(=O)CSc2nc3nc(C)cc(C)n3n2)sc(CC)c1C,0,0,0,0,0,0
COC(=O)c1cnn(-c2nc(OC)cc(OC)n2)c1C,0,0,0,0,0,0
O=C(OCC(=O)N1CCOCC1)c1ccccc1SCC(=O)N1CCCC1,0,0,0,0,0,0
Cc1cc(OC(=O)c2ccccc2Br)cc(=O)n1C,0,0,0,39,0,0
O=C1c2ccccc2C(=O)C1c1ccnc2ccccc12,-,0,146.1,42.9,58.1,0
N#C/C(=C/c1ccc(N2CCCCC2)o1)C(=O)Nc1ccc2ccccc2c1,0,0,0,0,0,0
Cc1cc(C)cc(N=c2c([N+](=O)[O-])nn(-c3ccc4c(c3)OCCO4)n2O)c1,0,0,0,0,0,0
Cc1ccccc1/C(N)=N/OC(=O)/C=C/c1ccccc1,3.88,0,0,0,0,0
Cc1ccc(NCCC(=O)c2cccs2)cc1,0,150.1,0,0,0,0
COc1ccc(Cc2nnc(SCC(=O)N3CCCCC3)o2)cc1,0,0,0,0,0,0
Cc1cc(C(=O)COC(=O)c2cccn2C)c(C)n1Cc1ccco1,0,0,165.6,36.8,68.9,0
SMILES,NF-kB neuron act,STAT1 activator,APP 5'UTR act,STAT1 inh,STAT3 inh,STAT3 act
COc1ccc(C(=O)N=c2sc3c(C)ccc(OC)c3n2C)cc1,0,142,0,0,0,0
COc1cccc(NC(=S)NN=C2CCCCCC2)c1,3.33,0,0,0,0,0
Cc1ccc(OCc2nc(-c3ccccn3)n[nH]2)cc1,13,0,0,0,0,0
COC(=O)c1ccc(CSc2nnc(NC(=O)c3cc4c(s3)CCCC4)s2)cc1,0,0,0,0,0,0
Cc1nnc(N2CCOCC2)c2nn(-c3ccccc3)c(C)c12,0,0,0,0,0,0
Cc1ccc(-c2cc3ccccc3nc2N2CCCC2)cc1,0,0,0,0,0,0
COc1ccccc1C(=O)NNC(=O)c1nn(Cc2ccccc2)c(=O)c2ccccc12,0,0,0,0,0,135
O=C(/C=C/Nc1ccc(F)c(Cl)c1)c1ccco1,0,149.7,0,0,0,0
CC(=O)Nc1sc2c(c1C#N)CCCC2,0,0,0,0,0,0
N/C(=N\OC(=O)CCc1ccccc1)c1ccccc1Cl,0,141,0,0,0,0
CCCC(=O)N1CCN(c2ccc(NC(=O)c3ccc([N+](=O)[O-])o3)cc2)CC1,-,148,0,0,0,0
CCOC(=O)C1=C(c2ccccc2)O/C(=C(/C#N)C(F)(F)F)S1,8.6,0,0,0,0,0
